Data as given in ChEMBL document CHEMBL3813631, “Design, synthesis, and pharmacological evaluation of JDTic analogs to examine the significance of replacement of the 3-hydroxyphenyl group with pyridine or thiophene bioisosteres” (Bioorg Med Chem, 2016).
The source made the active and inactive calls. No cut-off for these calls is given here.

Experiments:
[1] = target: Mu-type opioid receptor (Homo sapiens) (UniProt P35372); assay: Intrinsic activity at human mu opioid receptor expressed in CHO cell membrane assessed as increase in [35S]GTPgammaS binding at 10 uM after 1 hr by scintillation counting method; assay type: functional, cell membranes
Chain of Mu-type opioid receptor (Homo sapiens) (P35372 whole entry): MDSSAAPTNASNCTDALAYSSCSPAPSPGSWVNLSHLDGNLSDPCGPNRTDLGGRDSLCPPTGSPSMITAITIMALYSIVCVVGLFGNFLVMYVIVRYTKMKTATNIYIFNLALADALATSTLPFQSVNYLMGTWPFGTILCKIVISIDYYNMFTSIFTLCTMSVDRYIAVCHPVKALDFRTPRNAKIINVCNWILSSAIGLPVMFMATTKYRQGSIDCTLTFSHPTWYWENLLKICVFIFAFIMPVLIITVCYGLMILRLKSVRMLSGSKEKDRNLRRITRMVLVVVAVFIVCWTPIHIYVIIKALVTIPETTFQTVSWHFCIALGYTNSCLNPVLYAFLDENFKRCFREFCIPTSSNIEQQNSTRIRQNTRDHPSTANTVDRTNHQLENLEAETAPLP

[2] = target: Delta-type opioid receptor (Homo sapiens) (UniProt P41143); assay: Intrinsic activity at human delta opioid receptor expressed in CHO cell membrane assessed as increase in [35S]GTPgammaS binding at 10 uM after 1 hr by scintillation counting method; assay type: functional, cell membranes
Chain of Delta-type opioid receptor (Homo sapiens) (P41143 whole entry): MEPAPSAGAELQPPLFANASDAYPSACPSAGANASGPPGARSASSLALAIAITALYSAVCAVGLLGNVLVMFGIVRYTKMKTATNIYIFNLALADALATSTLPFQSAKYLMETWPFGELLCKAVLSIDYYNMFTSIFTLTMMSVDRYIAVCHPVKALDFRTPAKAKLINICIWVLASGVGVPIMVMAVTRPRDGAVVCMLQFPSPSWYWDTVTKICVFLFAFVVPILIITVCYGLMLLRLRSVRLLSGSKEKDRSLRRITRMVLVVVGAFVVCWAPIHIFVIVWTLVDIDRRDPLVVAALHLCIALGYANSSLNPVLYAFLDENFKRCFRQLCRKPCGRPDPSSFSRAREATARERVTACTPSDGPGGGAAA

[3] = target: Kappa-type opioid receptor (Homo sapiens) (UniProt P41145); assay: Intrinsic activity at human kappa opioid receptor expressed in CHO cell membrane assessed as increase in [35S]GTPgammaS binding at 10 uM after 1 hr by scintillation counting method; assay type: functional, cell membranes
Chain of Kappa-type opioid receptor (Homo sapiens) (P41145 whole entry): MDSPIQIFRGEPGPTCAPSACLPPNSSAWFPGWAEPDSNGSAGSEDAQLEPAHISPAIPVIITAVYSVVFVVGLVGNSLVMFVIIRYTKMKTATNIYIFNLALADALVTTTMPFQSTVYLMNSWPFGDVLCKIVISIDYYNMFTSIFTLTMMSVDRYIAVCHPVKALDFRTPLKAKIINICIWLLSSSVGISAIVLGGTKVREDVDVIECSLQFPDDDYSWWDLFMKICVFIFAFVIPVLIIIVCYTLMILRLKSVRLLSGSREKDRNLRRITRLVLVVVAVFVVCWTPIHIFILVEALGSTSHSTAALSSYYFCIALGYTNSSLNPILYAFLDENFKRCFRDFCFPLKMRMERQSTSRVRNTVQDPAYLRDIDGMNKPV

[4] = target: Kappa-type opioid receptor (Homo sapiens) (UniProt P41145); assay: Antagonist activity at human kappa opioid receptor expressed in CHO cell membrane assessed as inhibition of U69,593-induced [35S]GTPgammaS binding after 1 hr by scintillation counting method; assay type: functional, cell membranes
Summary of the method: (§1)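 Antagonist Ke values were obtained from [35S]GTPγS binding at each opioid receptor. Each value is the mean ± SEM of at least three independent experiments, and each experiment was run in duplicate.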

CHO [5] = assay: Selectivity ratio of Ke for human mu opioid receptor expressed in CHO cell membrane to Ke for human kappa opioid receptor expressed in CHO cell membrane; assay type: cell-based
CHO [6] = assay: Selectivity ratio of Ke for human delta opioid receptor expressed in CHO cell membrane to Ke for human kappa opioid receptor expressed in CHO cell membrane; assay type: cell-based
[7] = target: Mu-type opioid receptor (Homo sapiens) (UniProt P35372); assay: Antagonist activity at human mu opioid receptor expressed in CHO cell membrane assessed as inhibition of DAMGO-induced [35S]GTPgammaS binding after 1 hr by scintillation counting method; assay type: functional, cell membranes; summary of the method: as §1
[8] = target: Delta-type opioid receptor (Homo sapiens) (UniProt P41143); assay: Antagonist activity at human delta opioid receptor expressed in CHO cell membrane assessed as inhibition of DPDPE-induced [35S]GTPgammaS binding after 1 hr by scintillation counting method; assay type: functional, cell membranes; summary of the method: as §1

Intrinsic activity [1]	Intrinsic activity [2]	Intrinsic activity [3]	Ke [4] [nM]	Ke [7] [nM]	Ke [8] [nM]	Compound	Ratio Ke (CHO [5])	Ratio Ke (CHO [6])
inactive	inactive	inactive	0.51	–	–	CC(C)[C@@H](CN1CCC(c2ccncc2)CC1)NC(=O)[C@H]1Cc2ccc(O)cc2CN1	112	1350
inactive	inactive	inactive	0.43	–	–	CC(C)[C@@H](CN1CCC(c2ccccn2)CC1)NC(=O)[C@H]1Cc2ccc(O)cc2CN1	33	1370
inactive	inactive	inactive	0.12	3.93	118	CC(C)[C@@H](CN1CCC(c2ccsc2)CC1)NC(=O)[C@H]1Cc2ccc(O)cc2CN1	33	983
inactive	inactive	inactive	0.51	–	–	CC(C)[C@@H](CN1CCC(c2cccnc2)CC1)NC(=O)[C@H]1Cc2ccc(O)cc2CN1	89	2240
–	–	–	–	–	–	CC(C)[C@@H](CN1CCC(c2ccccc2)CC1)NC(=O)[C@H]1Cc2ccc(O)cc2CN1	77	5510

Compound	Intrinsic activity [1]	Intrinsic activity [2]	Intrinsic activity [3]	Ke [4] [nM]	Ke [7] [nM]	Ke [8] [nM]	Ratio Ke (CHO [5])	Ratio Ke (CHO [6])
CC(C)[C@@H](CN1CCC(C)(c2cccnc2)CC1)NC(=O)[C@H]1Cc2ccc(O)cc2CN1	inactive	inactive	inactive	0.18	–	–	273	> 16700
CC(C)[C@@H](CN1CCC(C)(c2ccncc2)CC1)NC(=O)[C@H]1Cc2ccc(O)cc2CN1	inactive	inactive	inactive	1.75	–	–	88	1430
